Tests used:
[1] = molecular target: T1, Broad substrate specificity ATP-binding cassette transporter ABCG2 (Homo sapiens, UniProt Q9UNQ0); assay: […] expressed in Sf9 insect cell membranes at 0.1 uM after 30 mins by colorimetric analysis relative to basal control in presence of sodium orthovanadate; settings: sf9, 0.5 h
T1 sequence (Q9UNQ0 whole entry): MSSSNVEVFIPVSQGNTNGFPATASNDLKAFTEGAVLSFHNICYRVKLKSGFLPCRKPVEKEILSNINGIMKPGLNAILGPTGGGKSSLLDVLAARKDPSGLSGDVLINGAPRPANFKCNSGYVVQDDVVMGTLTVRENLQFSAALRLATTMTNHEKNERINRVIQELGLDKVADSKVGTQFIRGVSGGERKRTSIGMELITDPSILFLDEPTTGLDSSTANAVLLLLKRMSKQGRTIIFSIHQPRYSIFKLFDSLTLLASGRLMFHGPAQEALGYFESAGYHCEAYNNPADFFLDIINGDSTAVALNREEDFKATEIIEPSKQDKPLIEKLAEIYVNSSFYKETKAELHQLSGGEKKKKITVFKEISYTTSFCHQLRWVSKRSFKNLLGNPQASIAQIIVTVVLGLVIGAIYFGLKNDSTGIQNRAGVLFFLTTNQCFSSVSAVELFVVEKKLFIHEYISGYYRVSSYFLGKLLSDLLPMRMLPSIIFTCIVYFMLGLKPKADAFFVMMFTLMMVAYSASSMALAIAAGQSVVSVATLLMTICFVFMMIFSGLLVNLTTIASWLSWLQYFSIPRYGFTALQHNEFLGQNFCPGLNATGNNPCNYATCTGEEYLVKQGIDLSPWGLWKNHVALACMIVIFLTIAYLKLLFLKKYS
How it was run: (§1)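 Basal vanadate-sensitive ATPase assay on cholesterol-loaded membranes from human ABCG2-expressing Sf9 cells (0.5 mg/mL; 10 μg/sample). Buffer: 50 mM Tris-HCl, 50 mM NaCl, pH 8.0, with azide, ouabain, DTT and EGTA, ± 0.33 mM orthovanadate. Compound at 2 μM, or substrates nilotinib 0.1 μM, quercetin 2 μM, prazosin 20 μM. ATP-Mg 3.9 mM, 30 min at 37 °C. Phosphate read by molybdate/ascorbate at 880 nm.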

[2] = molecular target: T1, Broad substrate specificity ATP-binding cassette transporter ABCG2; assay: […] expressed in Sf9 insect cell membranes at 20 uM after 30 mins by colorimetric analysis relative to basal control in presence of sodium orthovanadate; settings: sf9, 0.5 h; how it was run: as §1
[3] = molecular target: T1, Broad substrate specificity ATP-binding cassette transporter ABCG2; assay: Inhibition of ABCG2 (unknown origin)-mediated mitoxantrone efflux expressed in HEK293 cells after 30 mins by flow cytometric analysis; format: cell-based
[4] = molecular target: T1, Broad substrate specificity ATP-binding cassette transporter ABCG2; assay: Binding affinity to ABCG2 (unknown origin) expressed in HEK293 cells assessed as modulation of 5D3 binding at 5 uM after 45 mins by flow cytometric analysis relative to Ko143; format: cell-based; settings: hek293, 0.75 h
How it was run: (§2)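 5D3 shift assay on ABCG2-transfected HEK293 cells (0.5 × 10^6 cells/tube) in PBS with 0.5% BSA. Compound at 2 or 5 μM plus 5D3 anti-ABCG2 antibody or isotype control (1 μg/mL), 45 min at 37 °C. Anti-mouse Alexa Fluor 488 secondary (3 μg/mL), 30 min at 37 °C. Binding read by flow cytometry, expressed relative to 2 μM Ko143 (100%). Mean ± SD of ≥3 independent experiments.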

ABCG2 [5] = molecular target: T2, ABCG2 (Homo sapiens, UniProt Q9UNQ0); assay: Inhibition of ABCG2 (unknown origin)-mediated mitoxantrone efflux expressed in HEK293 cells at 5 to 10 uM after 30 mins by flow cytometric analysis relative to control; format: cell-based; settings: HEK293 cells expressing ABCG2, probe mitoxantrone, read-out: Imax
T2 sequence (Q9UNQ0 whole entry): T1 sequence (Q9UNQ0 whole entry)

ABCG2 [6] = molecular target: T2, ABCG2; assay: Inhibition of ABCG2-mediated mitoxantrone efflux in mitoxantrone-selected human H460 cells at 5 to 10 uM after 30 mins by flow cytometric analysis relative to control; format: cell-based; settings: probe mitoxantrone, read-out: Imax
[7] = molecular target: T1, Broad substrate specificity ATP-binding cassette transporter ABCG2; assay: Inhibition of human ABCG2 expressed in Sf9 insect cell membranes assessed as inhibition of quercetin-stimulated ATPase activity after 30 mins by colorimetric analysis in presence of sodium orthovanadate; settings: for inhibition (INH): human, sf9, 0.5 h
How it was run: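 Quercetin (2 μM)-stimulated vanadate-sensitive ATPase assay on cholesterol-loaded ABCG2 Sf9 membranes (10 μg/sample) in Tris/NaCl buffer, pH 8.0. Compound at 0.01, 0.03, 0.5 and 2 μM. ATP-Mg 3.9 mM, 30 min at 37 °C. Released phosphate read colorimetrically at 880 nm. IC50 estimated as 50% inhibition of initial activity; three independent experiments.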

[8] = molecular target: T1, Broad substrate specificity ATP-binding cassette transporter ABCG2; assay: Inhibition of ABCG2-mediated mitoxantrone efflux in mitoxantrone-selected human H460 cells after 30 mins by flow cytometric analysis; format: cell-based
[9] = molecular target: T1, Broad substrate specificity ATP-binding cassette transporter ABCG2; assay: Stimulation of human ABCG2 ATPase activity expressed in Sf9 insect cell membranes at 2 uM after 30 mins by colorimetric analysis relative to basal control in presence of sodium orthovanadate; settings: sf9, 0.5 h
[10] = molecular target: T1, Broad substrate specificity ATP-binding cassette transporter ABCG2; assay: Binding affinity to ABCG2 (unknown origin) expressed in HEK293 cells assessed as modulation of 5D3 binding at 2 uM after 45 mins by flow cytometric analysis relative to Ko143; format: cell-based; settings: hek293, 0.75 h; how it was run: as §2
[11] = molecular target: Multidrug resistance-associated protein 1 (Homo sapiens, UniProt P33527); assay: Inhibition of ABCC1 (unknown origin)-mediated calcein-AM efflux expressed in HEK293 cells at 5 uM after 30 mins by flow cytometric analysis; format: cell-based; settings: hek293, 0.5 h
[12] = molecular target: ATP-dependent translocase ABCB1 (Homo sapiens, UniProt P08183); assay: Inhibition of ABCB1 (unknown origin)-mediated rhodamine 123 efflux expressed in mouse NIH/3T3 cells at 5 uM after 30 mins by flow cytometric analysis; format: cell-based; settings: nih/3t3, 0.5 h
ABCG2 [13] = molecular target: T2, ABCG2; assay: Inhibition of ABCG2 (unknown origin)-mediated pheophorbide A efflux expressed in HEK293 cells at 1 to 5 uM after 30 mins by flow cytometric analysis relative to control; format: cell-based; settings: HEK293 cells expressing ABCG2, probe pheophorbide A, read-out: Imax
How it was run: (§3)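 Cells seeded at 1.5 × 10^5 cells/well and grown 48 h were exposed to BODIPY-prazosin (0.2 μM) or pheophorbide A (2 μM) for 30 min at 37 °C with or without compound. After washing and trypsinization, intracellular fluorescence was read by flow cytometry (FL4, ≥10 000 events). Percent inhibition = (C−M)/(Cev−M)×100, where Cev is from ABCG2-negative control cells.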

[14] = molecular target: T1, Broad substrate specificity ATP-binding cassette transporter ABCG2; assay: Inhibition of ABCG2 (unknown origin)-mediated BODIPY-prazosin efflux expressed in HEK293 cells at 1 to 5 uM after 30 mins by flow cytometric analysis; format: cell-based; settings: hek293, 0.5 h; how it was run: as §3
[15] = molecular target: T1, Broad substrate specificity ATP-binding cassette transporter ABCG2; assay: Inhibition of human ABCG2 ATPase activity expressed in Sf9 insect cell membranes at 2 uM after 30 mins by colorimetric analysis relative to basal control in presence of sodium orthovanadate; settings: sf9, 0.5 h; how it was run: as §1
ABCG2 [16] = molecular target: T2, ABCG2; assay: Inhibition of ABCG2 in mitoxantrone-selected human H460 cells assessed as reversal of mitoxantrone-resistance at 1 uM after 72 hrs by MTT assay relative to control; format: cell-based; settings: probe mitoxantrone
ABCG2 [17] = molecular target: T2, ABCG2; assay: Inhibition of ABCG2 in mitoxantrone-selected human H460 cells assessed as reversal of mitoxantrone-resistance at 0.2 uM after 72 hrs by MTT assay relative to control; format: cell-based; settings: probe mitoxantrone

Chain of Multidrug resistance-associated protein 1 (P33527 whole entry): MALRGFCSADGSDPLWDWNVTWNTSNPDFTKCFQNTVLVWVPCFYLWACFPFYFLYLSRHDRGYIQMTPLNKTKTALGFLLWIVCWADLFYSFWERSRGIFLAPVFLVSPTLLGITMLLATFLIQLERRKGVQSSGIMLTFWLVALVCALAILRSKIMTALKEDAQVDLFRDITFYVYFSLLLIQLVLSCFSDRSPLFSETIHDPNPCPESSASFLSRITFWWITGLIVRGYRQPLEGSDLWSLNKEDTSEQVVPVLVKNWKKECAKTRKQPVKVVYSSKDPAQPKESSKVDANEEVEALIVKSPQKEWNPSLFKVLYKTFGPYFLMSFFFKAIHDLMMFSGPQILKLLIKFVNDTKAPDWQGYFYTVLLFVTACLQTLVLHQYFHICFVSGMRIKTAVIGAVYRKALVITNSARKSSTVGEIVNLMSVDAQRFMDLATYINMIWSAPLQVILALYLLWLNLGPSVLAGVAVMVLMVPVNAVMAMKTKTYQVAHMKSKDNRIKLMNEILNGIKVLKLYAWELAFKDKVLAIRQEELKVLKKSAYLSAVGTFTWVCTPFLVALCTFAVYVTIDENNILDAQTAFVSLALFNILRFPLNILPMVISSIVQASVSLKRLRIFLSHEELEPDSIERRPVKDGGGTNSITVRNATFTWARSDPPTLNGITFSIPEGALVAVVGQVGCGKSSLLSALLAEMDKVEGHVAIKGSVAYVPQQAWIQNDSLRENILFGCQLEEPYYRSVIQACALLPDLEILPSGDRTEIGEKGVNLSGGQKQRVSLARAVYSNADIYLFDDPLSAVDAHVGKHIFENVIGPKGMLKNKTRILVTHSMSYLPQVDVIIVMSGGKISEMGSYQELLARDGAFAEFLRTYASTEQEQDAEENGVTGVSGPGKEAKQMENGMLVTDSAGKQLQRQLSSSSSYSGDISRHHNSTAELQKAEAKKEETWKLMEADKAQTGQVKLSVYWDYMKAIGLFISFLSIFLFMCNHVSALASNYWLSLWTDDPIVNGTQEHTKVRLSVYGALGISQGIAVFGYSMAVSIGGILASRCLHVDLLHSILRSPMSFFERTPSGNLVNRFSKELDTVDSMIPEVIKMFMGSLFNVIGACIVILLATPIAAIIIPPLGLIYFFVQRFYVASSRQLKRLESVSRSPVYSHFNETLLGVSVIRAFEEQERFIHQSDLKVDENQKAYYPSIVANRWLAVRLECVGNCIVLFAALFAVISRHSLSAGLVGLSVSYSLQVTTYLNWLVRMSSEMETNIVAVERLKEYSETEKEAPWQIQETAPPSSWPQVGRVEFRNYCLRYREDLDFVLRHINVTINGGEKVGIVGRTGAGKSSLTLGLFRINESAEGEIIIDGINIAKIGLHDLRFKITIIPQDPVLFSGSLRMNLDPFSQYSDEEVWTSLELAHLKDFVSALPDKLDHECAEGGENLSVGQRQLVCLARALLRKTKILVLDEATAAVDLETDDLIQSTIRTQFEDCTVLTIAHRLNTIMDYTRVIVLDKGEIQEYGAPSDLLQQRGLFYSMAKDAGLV
Chain of ATP-dependent translocase ABCB1 (P08183 whole entry): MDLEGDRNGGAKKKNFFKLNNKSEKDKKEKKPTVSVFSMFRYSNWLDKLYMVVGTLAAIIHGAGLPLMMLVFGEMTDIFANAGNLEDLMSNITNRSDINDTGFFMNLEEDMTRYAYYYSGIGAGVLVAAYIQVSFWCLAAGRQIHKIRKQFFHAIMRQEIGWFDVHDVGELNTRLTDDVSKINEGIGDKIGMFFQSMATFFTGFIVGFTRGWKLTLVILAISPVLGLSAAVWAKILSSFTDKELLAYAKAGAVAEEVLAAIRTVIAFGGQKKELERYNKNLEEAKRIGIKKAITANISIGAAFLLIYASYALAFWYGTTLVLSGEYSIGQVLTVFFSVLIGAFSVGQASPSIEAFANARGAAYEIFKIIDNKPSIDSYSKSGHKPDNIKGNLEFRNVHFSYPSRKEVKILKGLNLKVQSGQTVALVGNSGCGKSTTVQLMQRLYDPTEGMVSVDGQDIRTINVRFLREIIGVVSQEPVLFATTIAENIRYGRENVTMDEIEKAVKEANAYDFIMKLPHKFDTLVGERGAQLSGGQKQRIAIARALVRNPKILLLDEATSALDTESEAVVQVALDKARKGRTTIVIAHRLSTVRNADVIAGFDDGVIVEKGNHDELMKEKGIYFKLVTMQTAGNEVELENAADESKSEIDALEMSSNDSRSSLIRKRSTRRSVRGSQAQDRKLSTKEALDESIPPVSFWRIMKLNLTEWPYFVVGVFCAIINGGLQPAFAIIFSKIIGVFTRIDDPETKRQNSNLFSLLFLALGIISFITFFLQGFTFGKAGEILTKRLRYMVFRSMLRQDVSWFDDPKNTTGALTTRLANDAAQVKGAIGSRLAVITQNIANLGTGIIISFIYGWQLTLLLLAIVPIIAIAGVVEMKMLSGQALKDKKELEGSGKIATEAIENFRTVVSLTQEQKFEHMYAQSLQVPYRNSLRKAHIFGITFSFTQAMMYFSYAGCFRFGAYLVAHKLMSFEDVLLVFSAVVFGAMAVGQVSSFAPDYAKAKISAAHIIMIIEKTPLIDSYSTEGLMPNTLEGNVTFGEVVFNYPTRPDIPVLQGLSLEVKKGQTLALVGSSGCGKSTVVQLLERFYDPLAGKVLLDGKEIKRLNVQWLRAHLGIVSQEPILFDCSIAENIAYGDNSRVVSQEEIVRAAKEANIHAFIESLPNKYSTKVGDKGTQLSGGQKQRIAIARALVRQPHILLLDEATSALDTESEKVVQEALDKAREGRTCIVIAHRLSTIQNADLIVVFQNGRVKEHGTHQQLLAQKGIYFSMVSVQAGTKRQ

| SMILES | fold change (FC) [1] | fold change (FC) [2] | Activity [4] [%] | IC50 [7] [nM] | inhibition (INH) [7] | Activity [10] [%] | inhibition (INH) [11] | inhibition (INH) [12] | Emax at 0.5 h (ABCG2 [13]) [%] | inhibition (INH) [14] | inhibition (INH) [15] | EC50 [3] [nM] | Emax at 0.5 h (ABCG2 [5]) [%] | Emax at 0.5 h (ABCG2 [6]) [%] | EC50 [8] [nM] | fold change (FC) [9] | inhibition at 72 h, 1 µM (ABCG2 [16]) [%] | inhibition at 72 h, 0.2 µM (ABCG2 [17]) [%] |
| --- | --- | --- | --- | --- | --- | --- | --- | --- | --- | --- | --- | --- | --- | --- | --- | --- | --- | --- |
| Cc1cn(-c2cc(NC(=O)c3ccc(C)c(Nc4nccc(-c5cccnc5)n4)c3)cc(C(F)(F)F)c2)cn1 [NILOTINIB] | 3.2 | – | – | – | – | – | – | – | – | – | – | – | – | – | – | – | – | – |
| Cn1cc(CCNC(=O)c2cc(=O)c3c(OCc4ccc(Br)cc4)cccc3o2)c2ccccc21 | – | – | 98 | 1100 | Dose-dependent effect | 88.7 | Not Active | Not Active | 80 | Active | Active | 300 | 85 | 102 | 220 | – | > 61 | > 4 |
| CN(CCc1c[nH]c2ccccc12)C(=O)c1cc(=O)c2c(OCc3ccc(Br)cc3)cccc2o1 | – | – | 95.9 | > 2000 | Dose-dependent effect | 74.6 | Not Active | Not Active | 80 | Active | Active | 1110 | 105 | 89 | 570 | – | – | – |
| O=c1c(O)c(-c2ccc(O)c(O)c2)oc2cc(O)cc(O)c12 [QUERCETIN] | – | – | – | – | – | – | – | – | – | – | – | – | – | – | – | 4.1 | – | – |

More lines, main results first:

| fold change (FC) [1] | fold change (FC) [2] | Activity [4] [%] | IC50 [7] [nM] | inhibition (INH) [7] | Activity [10] [%] | inhibition (INH) [11] | inhibition (INH) [12] | Emax at 0.5 h (ABCG2 [13]) [%] | inhibition (INH) [14] | inhibition (INH) [15] | SMILES | EC50 [3] [nM] | Emax at 0.5 h (ABCG2 [5]) [%] | Emax at 0.5 h (ABCG2 [6]) [%] | EC50 [8] [nM] | fold change (FC) [9] | inhibition at 72 h, 1 µM (ABCG2 [16]) [%] | inhibition at 72 h, 0.2 µM (ABCG2 [17]) [%] |
| --- | --- | --- | --- | --- | --- | --- | --- | --- | --- | --- | --- | --- | --- | --- | --- | --- | --- | --- |
| – | 2.4 | – | – | – | – | – | – | – | – | – | COc1cc2nc(N3CCN(C(=O)c4ccco4)CC3)nc(N)c2cc1OC [PRAZOSIN] | – | – | – | – | – | – | – |
| – | – | 90.1 | 10 | Dose-dependent effect | 64.6 | – | – | – | – | – | COc1ccc2[nH]cc(CCNC(=O)c3cc(=O)c4ccc(OCc5ccc(Br)cc5)cc4o3)c2c1 | 1270 | 80 | 93 | 1540 | 2.1 | – | – |
| – | – | 98.9 | > 2000 | Dose-dependent effect | 76.4 | Not Active | Not Active | 80 | Active | Active | CN(CCc1cn(C)c2ccccc12)C(=O)c1cc(=O)c2c(OCc3ccc(Br)cc3)cccc2o1 | 1000 | 88 | 84 | 500 | – | – | – |
| – | – | 101 | 290 | Dose-dependent effect | 96.4 | Not Active | Not Active | 80 | Active | Active | COc1ccc2c(CCNC(=O)c3cc(=O)c4c(OCc5ccc(Br)cc5)cccc4o3)c[nH]c2c1 | 100 | 97 | 89 | 80 | – | > 72 | > 50 |

— ChEMBL document CHEMBL3108696, “Structure-activity relationships of chromone derivatives toward the mechanism of interaction with and inhibition of breast cancer resistance protein ABCG2” (J Med Chem, 2013)
